High-throughput results deposited in PubChem by several laboratories.
CHO parental Ca: ATP-evoked calcium signal inhibitors, parental CHO, primary screen, counter-screen for OX1R antagonist project, cell-based, fluorescence, Fluo-8 calcium dye. parental CHO-K1, ATP-induced calcium, Fluo-8 fluorescence. inhibition, % at 5.6 µM. actives 0.63% (n = 330,000). AID 463079, 2010;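 active = inhibition above that plate's mean sample inhibition plus 3 SD, cut at about 26% in these data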;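 also: 0% = ATP-challenged DMSO wells and 100% = DMSO wells without ATP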
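Material – parental CHO cells · Reagent – ATP stimulus · Compound – single nominal dose of 5.6 µM per compound · Detection – Fluo-8 fluorescence · Read-out basis – percent inhibition of calcium signal · Controls – ATP-challenged DMSO wells low, unchallenged DMSO wells high · Repeats – no replicates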
TAAR1 ag: human TAAR1 agonists, primary screen, Fluo-8 calcium fluorescence, CHO RD-HGA16 cells. activation, % at 3 µM. Trace amine-associated receptor 1 (Homo sapiens), Q96RJ0. vehicle wells 0%, saturating PEA agonist 100%. actives 0.99% (n = 360,000);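 active = activation above the mean activation of all test compounds in the run plus 3 SD, cut at about 38% in these data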
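Assay system – CHO-derived RD-HGA16 cells with stable Gα16 and human TAAR1 · Compound dosing – one-point dosing at 3 µM (nominal) · Incubation – 17-24 h seeding, 75 min 37 °C dye, 30 min RT · Measured by – kinetic Fluo-8 calcium fluorescence · Control set – DMSO vehicle as 0%, PEA at EC100 as 100% · Repeats – single well for each compound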
NTR1 agonist: agonists of human NTR1, primary screen, imaging, U2OS cells, beta-arrestin-GFP, high content. actives 0.17% (n = 330,000). Neurotensin receptor type 1 (Homo sapiens), P30989. AID 493036, 2011. NTR1-U2OS beta-arrestin-GFP spot imaging, agonist mode. activation, % at 20 µM;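 active = activation at or above 40% of the spot to cytoplasm intensity ratio, with at least 20 cells analyzed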;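 also: 0% = DMSO without peptide and 100% = 100 nM NTR1 peptide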
Target sequence (P30989 whole entry, looked up): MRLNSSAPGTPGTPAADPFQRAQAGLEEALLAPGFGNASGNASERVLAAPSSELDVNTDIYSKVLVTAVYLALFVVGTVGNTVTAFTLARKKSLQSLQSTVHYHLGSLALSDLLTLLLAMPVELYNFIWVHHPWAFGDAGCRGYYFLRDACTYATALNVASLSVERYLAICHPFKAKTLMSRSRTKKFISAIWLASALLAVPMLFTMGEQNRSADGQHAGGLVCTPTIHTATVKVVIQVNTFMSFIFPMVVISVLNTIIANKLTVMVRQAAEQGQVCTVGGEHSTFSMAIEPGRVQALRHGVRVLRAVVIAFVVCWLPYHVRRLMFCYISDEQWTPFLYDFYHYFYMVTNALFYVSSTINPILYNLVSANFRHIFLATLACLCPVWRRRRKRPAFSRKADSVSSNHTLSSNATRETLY
OX1R antag-1: antagonists of human orexin 1 receptor (OX1R) | Orexin/Hypocretin receptor type 1 (Homo sapiens), O43613 | OX1R-expressing cells, FRET antagonist read-out | inhibition, % at 6.6 µM | actives 1.8% (n = 330,000); in the data active = inhibition mostly above about 38%, no sharp cut-off; inactive = mostly below about 40%;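 also: 0% = agonist challenge alone and 100% = reference antagonist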
OX1R antag-2: OX1R (HCRTR1) antagonists, primary screen, fluorescence, CHO/OX1R cells, Fluo-8 calcium, orexin A; Orexin/Hypocretin receptor type 1 (Homo sapiens), O43613; Fluo-8 calcium fluorescence; inhibition, % at 5 µM; actives 0.43% (n = 330,000); AID 434989, 2010;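 active = inhibition above its plate's threshold, mean inhibition of all tested compounds on the plate plus 3 SD, cut at about 37% in these data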;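 also: 0% = orexin A challenge wells and 100% = SB-334867-A antagonist wells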
TAAR1 antagonist: human TAAR1 antagonists, primary screen, Fluo-8 calcium fluorescence, CHO RD-HGA16 cells; antagonist; inhibition, % at 3 µM; Trace amine-associated receptor 1 (Homo sapiens), Q96RJ0; actives 1.5% (n = 360,000);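 active = inhibition above a per-plate cutoff, the mean inhibition of test compounds on that plate plus 3 SD, cut at about 49% in these data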;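 also: 0% = DMSO plus EC80 beta-PEA response and 100% = DMSO alone without agonist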
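Test system: RD-HGA16 CHO cells with stable hTAAR1 and Gα16 / Probe or stimulus: EC80 β-phenethylamine stimulus / Times: seeding 17-24 h prior, 75-min 37 °C, 30-min RT dye loading / Detection: Fluo-8 calcium-sensitive fluorescence / Read-out basis: % inhibition scaled between DMSO and EC80 PEA controls / Repeats: singlicate, one well per test compound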
nonsel antag count: nonselective antagonists in TAAR1 counter-screen cells, counter-screen for hTAAR1 antagonist project, cell-based, fluorescence, calcium; inhibition, % at 3 µM; actives 77% (n = 2,400); AID 651780, 2012; shares compounds with TAAR1 antagonist; counterscreen cell line, antagonist mode; in the data active = inhibition above about 22%;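 also: CHO-Ga16 host cells stimulated with ATP at an EC80 level; 0% = agonist EC80 plus vehicle and 100% = vehicle without agonist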
TAAR1 antag conf: human TAAR1 antagonists, retest of hits, confirmation, cell-based, fluorescence | inhibition, % at 3 µM | actives 40% (n = 2,400) | shares compounds with TAAR1 antagonist | TAAR1-expressing cells, fluorescence antagonist read-out; in the data active = inhibition above about 49%;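 also: CHO-Ga16 host cells challenged with agonist PEA near its EC80; 0% = agonist at EC80 plus vehicle and 100% = vehicle with no agonist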
Ga16 ag counter: calcium activation in Ga16-expressing cells, counter-screen for TAAR1 antagonist project, cell-based, fluorescence | AID 651953, 2012 | shares compounds with TAAR1 antagonist | agonist counterscreen | activation, % at 3 µM | actives 18% (n = 2,400); in the data active = activation above about 12%;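 also: 0% = vehicle wells and 100% = saturating stimulus response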
TAAR1 ag count: TAAR1 activation by candidate antagonists – cell-based, fluorescence, counter-screen for TAAR1 antagonist project | hTAAR1 cell line, agonist mode | AID 651955, 2012 | activation, % at 3 µM | shares compounds with TAAR1 antagonist | actives 2% (n = 2,400); in the data active = activation above about 37%;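 also: CHO cells stably expressing TAAR1 with calcium dye readout; 0% = DMSO vehicle and 100% = full agonist response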
* = called active by the depositor; . = no result shown. Sampled rows, rich in hits. Any-hit rate of the full collection: about 4%.

SMILES	CHO parental Ca	TAAR1 ag	NTR1 agonist	OX1R antag-1	OX1R antag-2	TAAR1 antagonist	nonsel antag count	TAAR1 antag conf	Ga16 ag counter	TAAR1 ag count
COc1ccc(N2CCN(C(=O)c3ccc(CNS(=O)(=O)c4cccc(OC)c4)cc3)CC2)cc1	0	5	1	1	-6	9	.	.	.	.
CC[C@@H](NS(=O)(=O)c1ccc(C)cc1)C(=O)Oc1ccc2c3c(c(=O)oc2c1)CCC3	-11	12	8	16	-16	30	.	.	.	.
O=C1CC(N(O)C2CC(=O)N(Cc3ccccc3)C2=O)C(=O)N1Cc1ccccc1 (stereo unspecified)	-20	17	1	5	-16	68*	33*	54*	10	12
COc1ccc2c(c1)c(=O)oc1cc(OC(C(=O)O)c3ccccc3)ccc12 (stereo unspecified)	-1	-4	0	4	-10	104*	11	-5	5	5
CC(C)(C)S(=O)(=O)N1C[C@H]2C(=C(CCO)C[C@H]3C(=O)N(c4ccccc4)C(=O)[C@H]32)[C@@H]1CCO	.	1	.	.	.	-15	.	.	.	.
Cc1ccccc1NC(=O)CN1C(=O)NC2(CCc3ccccc32)C1=O (stereo unspecified)	-4	1	0	-5	-23	-7	.	.	.	.
Cc1noc(C)c1CSCC(=O)NCCN1C(=O)S/C(=C\c2ccccc2F)C1=O	-12	13	3	22	-30	56*	35*	54*	13*	12
Cc1cccnc1NC(=O)C(c1ccccc1)c1ccccc1	-7	5	0	13	-11	-1	.	.	.	.
CCO[C@@H]1OC(C(=O)N2CCN(Cc3ccccc3)CC2)=C[C@H](c2csc3ccccc23)[C@H]1CCCO	-2	9	8	22	-27	52*	23*	25	5	1
CCN(CC)C(=O)c1[nH]cnc1C(=O)NCC(=O)OCc1ccccc1	-5	25	7	17	-10	71*	25*	52*	9	9
COc1cccc(-c2nc(CS(=O)(=O)CC(=O)NCCCN3CCOCC3)c(C)o2)c1	-2	0	0	15	-2	1	.	.	.	.
Cc1ccc(C2=CSC3=NCCN23)cc1	0	-1	0	4	-2	-2	.	.	.	.
C[C@H]1CN([C@@H](C)CO)C(=O)Cc2cc(NS(=O)(=O)c3cccs3)ccc2O[C@H]1CN(C)S(=O)(=O)c1cn(C)cn1	-4	10	0	5	-13	-13	.	.	.	.
O=C(Nc1ccc(Nc2cccnc2)cc1)c1c[nH]c2ccccc12	.	4	.	.	.	23	.	.	.	.
CCOC(=O)N1CCC2(CC1)NCCc1c2[nH]c2ccccc12	-18	2	1	11	-25	5	.	.	.	.
CCOC(=O)c1ccc(NC(=O)c2cccc(S(=O)(=O)N3CCOCC3)c2)cc1	33*	23	2	46	28	62*	34*	48	14*	12
COc1ccccc1Cc1c(C(C)(C)C)nc2c(C)cc(Br)cn12	.	1	.	.	.	-10	.	.	.	.
